# Results taken from ChEMBL document CHEMBL5247575 (J Med Chem, 2018).
# Tested on: Klebsiella pneumoniae
# Assay: Synergistic antibacterial activity against Klebsiella pneumoniae 1108/1989 producing KPC-3 assessed as cefepime MIC at 4 ug/ml by broth microdilution method
# Type: functional
# Conditions: dose 4 µg/ml
# Procedure, shortened: (§1)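 Broth microdilution per CLSI guidelines, using custom frozen panels. […] Each partner drug was also tested alone. MICs were run in triplicate and the modal value is reported.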
row,SMILES,MIC
1,O.O=C(NC1CCNCC1)[C@@H]1CC[C@@H]2CN1C(=O)N2OS(=O)(=O)O [RELEBACTAM],0.5 µg/mL

# Tested on: Acinetobacter baumannii
# Assay: Synergistic antibacterial activity against ADC deleted Acinetobacter baumannii assessed as cefepime MIC at 4 ug/ml by broth microdilution method
# Type: functional
# Conditions: dose 4 µg/ml
row,SMILES,MIC
1,O.O=C(NC1CCNCC1)[C@@H]1CC[C@@H]2CN1C(=O)N2OS(=O)(=O)O [RELEBACTAM],0.25 µg/mL

# Tested on: Klebsiella pneumoniae
# Assay: Synergistic antibacterial activity against Klebsiella pneumoniae 729/1679 producing KPC-3 assessed as cefepime MIC at 4 ug/ml by broth microdilution method
# Type: functional
# Conditions: dose 4 µg/ml
# Procedure, shortened: as §1
row,SMILES,MIC
1,O.O=C(NC1CCNCC1)[C@@H]1CC[C@@H]2CN1C(=O)N2OS(=O)(=O)O [RELEBACTAM],0.5 µg/mL

# Tested on: Acinetobacter baumannii
# Assay: Synergistic antibacterial activity against Acinetobacter baumannii PR440 producing OXA-23/24/40 assessed as meropenem MIC at 4 ug/ml by broth microdilution method
# Type: functional
# Conditions: dose 4 µg/ml
row,SMILES,MIC
1,O.O=C(NC1CCNCC1)[C@@H]1CC[C@@H]2CN1C(=O)N2OS(=O)(=O)O [RELEBACTAM],> 16 µg/mL

# Tested on: Pseudomonas aeruginosa
# Assay: Antibacterial activity against Pseudomonas aeruginosa 839 by broth microdilution method
# Type: functional
# Conditions: not given
row,SMILES,MIC
1,O.O=C(NC1CCNCC1)[C@@H]1CC[C@@H]2CN1C(=O)N2OS(=O)(=O)O [RELEBACTAM],> 16 µg/mL

# Tested on: Acinetobacter baumannii
# Assay: Synergistic antibacterial activity against ADC deleted Acinetobacter baumannii transfected with pWH1266 OXA-23 assessed as meropenem MIC at 4 ug/ml by broth microdilution method
# Type: functional
# Conditions: dose 4 µg/ml
row,SMILES,MIC
1,O.O=C(NC1CCNCC1)[C@@H]1CC[C@@H]2CN1C(=O)N2OS(=O)(=O)O [RELEBACTAM],> 16 µg/mL

# Tested on: Escherichia coli
# Assay: Synergistic antibacterial activity against Escherichia coli DH10B transfected with pBC SK (-) PDC-3 assessed as meropenem MIC at 4 ug/ml by broth microdilution method
# Type: functional
# Conditions: dose 4 µg/ml
# Procedure, shortened: as §1
row,SMILES,MIC
1,O.O=C(NC1CCNCC1)[C@@H]1CC[C@@H]2CN1C(=O)N2OS(=O)(=O)O [RELEBACTAM],≤ 0.12 µg/mL

# Tested on: Acinetobacter baumannii
# Assay: Synergistic antibacterial activity against Acinetobacter baumannii PR476 producing OXA-24/40 assessed as meropenem MIC at 4 ug/ml by broth microdilution method
# Type: functional
# Conditions: dose 4 µg/ml
row,SMILES,MIC
1,O.O=C(NC1CCNCC1)[C@@H]1CC[C@@H]2CN1C(=O)N2OS(=O)(=O)O [RELEBACTAM],0.25 µg/mL

# Tested on: Pseudomonas aeruginosa
# Assay: Synergistic antibacterial activity against Pseudomonas aeruginosa CL232 assessed as cefepime MIC at 4 ug/ml by broth microdilution method
# Type: functional
# Conditions: dose 4 µg/ml
row,SMILES,MIC
1,O.O=C(NC1CCNCC1)[C@@H]1CC[C@@H]2CN1C(=O)N2OS(=O)(=O)O [RELEBACTAM],16 µg/mL

# Tested on: Bacteria
# Assay: Inhibition of bacteria PDC-3 assessed as second order rate constant K2/K using nitrocefin as substrate
# Conditions: not given
row,SMILES,K
1,O.O=C(NC1CCNCC1)[C@@H]1CC[C@@H]2CN1C(=O)N2OS(=O)(=O)O [RELEBACTAM],4.6 10^4/M/s

# Tested on: Klebsiella pneumoniae
# Assay: Synergistic antibacterial activity against Klebsiella pneumoniae 776/1742 producing KPC-2 assessed as meropenem MIC at 4 ug/ml by broth microdilution method
# Type: functional
# Conditions: dose 4 µg/ml
row,SMILES,MIC
1,O.O=C(NC1CCNCC1)[C@@H]1CC[C@@H]2CN1C(=O)N2OS(=O)(=O)O [RELEBACTAM],0.5 µg/mL

# Tested on: Escherichia coli
# Assay: Antibacterial activity against Escherichia coli DH10B by broth microdilution method
# Type: functional
# Conditions: not given
row,SMILES,MIC
1,O.O=C(NC1CCNCC1)[C@@H]1CC[C@@H]2CN1C(=O)N2OS(=O)(=O)O [RELEBACTAM],> 16 µg/mL

# Tested on: Pseudomonas aeruginosa
# Assay: Antibacterial activity against Pseudomonas aeruginosa 776 by broth microdilution method
# Type: functional
# Conditions: not given
row,SMILES,MIC
1,O.O=C(NC1CCNCC1)[C@@H]1CC[C@@H]2CN1C(=O)N2OS(=O)(=O)O [RELEBACTAM],> 16 µg/mL

# Tested on: Klebsiella pneumoniae
# Assay: Synergistic antibacterial activity against Klebsiella pneumoniae CAV 1543 producing OXA-48 assessed as cefepime MIC at 4 ug/ml by broth microdilution method
# Type: functional
# Conditions: dose 4 µg/ml
row,SMILES,MIC
1,O.O=C(NC1CCNCC1)[C@@H]1CC[C@@H]2CN1C(=O)N2OS(=O)(=O)O [RELEBACTAM],2 µg/mL

# Tested on: Acinetobacter baumannii
# Assay: Synergistic antibacterial activity against Acinetobacter baumannii PR474 producing OXA-23/24/40 assessed as cefepime MIC at 4 ug/ml by broth microdilution method
# Type: functional
# Conditions: dose 4 µg/ml
row,SMILES,MIC
1,O.O=C(NC1CCNCC1)[C@@H]1CC[C@@H]2CN1C(=O)N2OS(=O)(=O)O [RELEBACTAM],> 16 µg/mL

# Tested on: Klebsiella pneumoniae
# Assay: Synergistic antibacterial activity against Klebsiella pneumoniae 440/1360 producing KPC-2 assessed as meropenem MIC at 4 ug/ml by broth microdilution method
# Type: functional
# Conditions: dose 4 µg/ml
# Procedure, shortened: as §1
row,SMILES,MIC
1,O.O=C(NC1CCNCC1)[C@@H]1CC[C@@H]2CN1C(=O)N2OS(=O)(=O)O [RELEBACTAM],≤ 0.12 µg/mL

# Tested on: Klebsiella pneumoniae
# Assay: Synergistic antibacterial activity against Klebsiella pneumoniae 901/1860 producing KPC-3 assessed as cefepime MIC at 4 ug/ml by broth microdilution method
# Type: functional
# Conditions: dose 4 µg/ml
row,SMILES,MIC
1,O.O=C(NC1CCNCC1)[C@@H]1CC[C@@H]2CN1C(=O)N2OS(=O)(=O)O [RELEBACTAM],≤ 0.12 µg/mL

# Tested on: Pseudomonas aeruginosa
# Assay: Synergistic antibacterial activity against Pseudomonas aeruginosa 715 assessed as cefepime MIC at 4 ug/ml by broth microdilution method
# Type: functional
# Conditions: dose 4 µg/ml
row,SMILES,MIC
1,O.O=C(NC1CCNCC1)[C@@H]1CC[C@@H]2CN1C(=O)N2OS(=O)(=O)O [RELEBACTAM],16 µg/mL

# Tested on: Klebsiella pneumoniae
# Assay: Synergistic antibacterial activity against Klebsiella pneumoniae 1354/2241 producing KPC-3 assessed as cefepime MIC at 4 ug/ml by broth microdilution method
# Type: functional
# Conditions: dose 4 µg/ml
# Procedure, shortened: as §1
row,SMILES,MIC
1,O.O=C(NC1CCNCC1)[C@@H]1CC[C@@H]2CN1C(=O)N2OS(=O)(=O)O [RELEBACTAM],≤ 0.12 µg/mL

# Tested on: Klebsiella pneumoniae
# Assay: Synergistic antibacterial activity against Klebsiella pneumoniae 1398/2291 producing KPC-3 assessed as cefepime MIC at 4 ug/ml by broth microdilution method
# Type: functional
# Conditions: dose 4 µg/ml
# Procedure, shortened: as §1
row,SMILES,MIC
1,O.O=C(NC1CCNCC1)[C@@H]1CC[C@@H]2CN1C(=O)N2OS(=O)(=O)O [RELEBACTAM],≤ 0.12 µg/mL

# Tested on: Acinetobacter baumannii
# Assay: Synergistic antibacterial activity against Acinetobacter baumannii PR319 producing OXA-23/24/40 assessed as meropenem MIC at 4 ug/ml by broth microdilution method
# Type: functional
# Conditions: dose 4 µg/ml
row,SMILES,MIC
1,O.O=C(NC1CCNCC1)[C@@H]1CC[C@@H]2CN1C(=O)N2OS(=O)(=O)O [RELEBACTAM],> 16 µg/mL

# Tested on: Acinetobacter baumannii
# Assay: Synergistic antibacterial activity against ADC deleted Acinetobacter baumannii transfected with pWH1266 producing OXA-24/40 assessed as cefepime MIC at 4 ug/ml by broth microdilution method
# Type: functional
# Conditions: dose 4 µg/ml
row,SMILES,MIC
1,O.O=C(NC1CCNCC1)[C@@H]1CC[C@@H]2CN1C(=O)N2OS(=O)(=O)O [RELEBACTAM],> 16 µg/mL

# Tested on: Klebsiella pneumoniae
# Assay: Synergistic antibacterial activity against Klebsiella pneumoniae 440/1360 producing KPC-2 assessed as cefepime MIC at 4 ug/ml by broth microdilution method
# Type: functional
# Conditions: dose 4 µg/ml
# Procedure, shortened: as §1
row,SMILES,MIC
1,O.O=C(NC1CCNCC1)[C@@H]1CC[C@@H]2CN1C(=O)N2OS(=O)(=O)O [RELEBACTAM],1 µg/mL
